For 13 molecules, IC50 and inhibition results are on record in ChEMBL document CHEMBL1130022, “Novel heterocyclic-fused pyridazinones as potent and selective phosphodiesterase IV inhibitors” (J Med Chem, 1997).

In assay [1] the target is T1, Phosphodiesterase 3 (Homo sapiens, UniProt Q14432+Q13370). Kind of assay: Inhibition of guinea pig ventricular Phosphodiesterase 3. Format: protein assay, Cavia porcellus. As to conditions: target entry is the homologue from another species.
For assay [2], the target named is T2, Phosphodiesterase 4 (Homo sapiens, UniProt P27815+Q08499+Q07343+Q08493). Kind of assay: Inhibition of guinea pig ventricular Phosphodiesterase 4. Format: protein assay, Cavia porcellus. The note with it: target entry is the homologue from another species.
Assay [3] concerns the target T1, Phosphodiesterase 3. Kind of assay: Inhibition of guinea pig ventricular Phosphodiesterase 3 at 20 uM. In kind it is protein assay. As to conditions: Cavia porcellus, target entry is the homologue from another species. The method in brief:
(§1)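 Guinea pig ventricular PDE III/IV resolved by Mono-Q anion exchange (50–1000 mM sodium acetate gradient, Bis-Tris pH 6.5); isoenzymes characterized by substrate selectivity, Ca2+/calmodulin and selective inhibitors; pools stored -20 °C with 1 g/L BSA. Thompson–Strada assay, cAMP substrate 0.25 μM, duplicates; drugs in DMSO; IC50 by nonlinear regression or % inhibition at stated concentration, n = 3, ±SEM.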

For assay [4], the target named is Phosphodiesterase 4 (Rattus norvegicus) (UniProt P14270+P14646+P14644+P54748). Put plainly: Displacement of [3H]rolipram from rat brain membranes at 10 uM. In kind it is cell membranes. The note with it: Membrane.
Assay [5] deals with T1, Phosphodiesterase 3. Put plainly: Inhibition of guinea pig ventricular Phosphodiesterase 3 at 200 uM. As to conditions: Cavia porcellus, target entry is the homologue from another species.
Assay [6] addresses T2, Phosphodiesterase 4. Kind of assay: Inhibition of guinea pig ventricular Phosphodiesterase 4 at 200 uM. Format: protein assay. As to conditions: Cavia porcellus, target entry is the homologue from another species. The method in brief: as §1

Take `CCOC(=O)c1sc2c(=O)n(CC)nc(-c3ccccc3)c2c1C`: the IC50 on Phosphodiesterase 3 [1] was found to be 5900 nM; on Phosphodiesterase 4 [2], 900 nM.
At Phosphodiesterase 3 [3], `CCn1nc(-c2ccccc2)c2c(c1=O)N(C)CC(C#N)=C2C` yielded an inhibition of 51%. The molecule also displayed a half-inhibitory concentration (IC50) on Phosphodiesterase 4 [2] of 1100 nM.
On the same counts, the results for `CCOC(=O)c1sc2c(=O)n(Cc3ccccc3)nc(-c3ccccc3)c2c1C` are 20% and 11000 nM.
For `CCOC(=O)c1sc2c(=O)n(CC)nc(-c3cccc(Cl)c3)c2c1C` the same measures were 56% and 800 nM.
Turning to `CCn1nc(-c2ccccc2)c2c(C)nn(C)c2c1=O`, the inhibition at Phosphodiesterase 3 [3] was 35%; in assay [4], 46%. At Phosphodiesterase 4 [2], this molecule had an IC50 of 7400 nM.
With `O=c1c2cccnc2c(-c2cccc(Cl)c2)nn1Cc1ccncc1`, the half-inhibitory concentration (IC50) came out at 5100 nM against Phosphodiesterase 3 [1] and 56 nM at Phosphodiesterase 4 [2].
As for `CCOC(=O)c1nc2c(O)n(Cc3ccccc3)nc(-c3ccccc3)c-2c1C`, the inhibition at Phosphodiesterase 3 [3] was determined as 33%; in assay [4] it was 28%. The molecule further displayed a 50% inhibitory concentration (IC50) against Phosphodiesterase 4 [2] of 31000 nM.
In the case of `CCOC(=O)c1nc2c(O)n(CC)nc(-c3ccccc3)c-2c1C`, the inhibition against Phosphodiesterase 3 [3] was 30%. For the same molecule, at Phosphodiesterase 4 [2], the IC50 is 600 nM.
As to `Cc1nnc2c(O)n(Cc3ccccc3)nc(-c3ccccc3)c1-2`, at Phosphodiesterase 4 [2], the concentration for half-maximal inhibition (IC50) amounted to 3100 nM. In addition, the inhibition in assay [4] was 54%; against Phosphodiesterase 3 [5] it was 60%.
Take `CCn1nc(-c2ccccc2)c2c(C)nnc-2c1O`: on Phosphodiesterase 3 [3], the inhibition turned out to be 35%. Also, on Phosphodiesterase 4 [2], the IC50 was 2000 nM.
Consider `COc1ccc(C2CNC(=O)C2)cc1OC1CCCC1` (centres undefined) [ROLIPRAM], for which the half-inhibitory concentration (IC50) at Phosphodiesterase 3 [1] worked out at 242000 nM.
As to `Cc1nn(C)c2c(=O)n(Cc3ccccc3)nc(-c3ccccc3)c12`, the inhibition against Phosphodiesterase 4 [6] stood at 45%; in assay [4], 11%; on Phosphodiesterase 3 [5], 30%.
Molecule `CCOC(=O)c1sc2c(=O)n(CC)nc(-c3cccc([N+](=O)[O-])c3)c2c1C` came in with an inhibition against Phosphodiesterase 3 [3] of 25%. The same molecule returned an IC50 against Phosphodiesterase 4 [2] of 1300 nM.
